This is an account of results in ChEMBL document CHEMBL1154609, “Synthesis and antibacterial activity of isothiazolyl oxazolidinones and analogous 3(2H)-isothiazolones” (Eur J Med Chem, 2010).

In brackets after ≈: the same amount, converted by molar mass.

In experiment [1] the test system is Salmonella typhimurium. Description: Antibacterial activity against Salmonella Typhimurium ATCC 1639 after 18 hrs by agar dilution method. It is filed as functional, Salmonella enterica subsp. enterica serovar Typhimurium. As to conditions: Salmonella enterica, ATCC 1639, 18 h. Summed up:
(§1)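 Agar dilution on Mueller Hinton agar; inoculum about 10^6 CFU/mL applied to plates with twofold serial dilutions of compound in distilled water, 0.01 to 100 μg/mL; 37 °C, 18 h. DMSO-supplemented medium at matching dilution run as solvent control. MIC = lowest concentration giving no visible growth on the plate.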
In general terms: In agar dilution the substance is mixed into plates at graded concentrations.

Experiment [2] deals with Pseudomonas aeruginosa. In words: Antibacterial activity against Pseudomonas aeruginosa ATCC 9027 after 18 hrs by agar dilution method. As to conditions: ATCC 9027, 18 h.
Experiment [3] relates to Escherichia coli. Description: Antibacterial activity against Escherichia coli ATCC 8739 after 18 hrs by agar dilution method. The experiment is classed as functional. As to conditions: ATCC 8739, 18 h. Summed up: as §1
Experiment [4] concerns Staphylococcus aureus. Description: Antibacterial activity against Staphylococcus aureus ATCC 29737 after 18 hrs by agar dilution method. It is filed as functional. The following applies: ATCC 29737, 18 h. The method in brief:
as §1

The subject of experiment [5] is Staphylococcus epidermidis. Description: Antibacterial activity against Staphylococcus epidermidis ATCC 12229 after 18 hrs by agar dilution method. The following applies: ATCC 12229, 18 h. The experiment is classed as functional. Summed up:
as §1

Experiment [6] in a line: Cytotoxicity against mouse NIH/3T3 cells after 24 hrs by MTT assay. It is filed as cell-based. The following applies: NIH3T3, 24 h. Summed up:
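NIH/3T3 normal mouse fibroblasts exposed to compounds for 24 h; viability read by MTT colorimetric assay.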
For orientation: Tetrazolium dyes change colour on reduction, which living cells bring about.

In experiment [7] the test system is Staphylococcus aureus. In words: Antibacterial activity against methicillin-resistant Staphylococcus aureus isolate 1 after 18 hrs by agar dilution method. The following applies: isolate 1, 18 h. The experiment is classed as functional. Summed up: (§2)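 Agar dilution on Mueller Hinton agar. Inoculum about 10^6 CFU/mL applied to plates holding two-fold serial dilutions of compound in distilled water, 0.01 to 100 μg/mL. Incubated 37 °C for 18 h. DMSO solvent control included. MIC taken as the lowest concentration giving no visible growth on the plate.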

Experiment [8] deals with Staphylococcus aureus. Description: Antibacterial activity against methicillin-resistant Staphylococcus aureus isolate 2 after 18 hrs by agar dilution method. It is filed as functional. The following applies: isolate 2, 18 h. Summed up:
as §2

Consider `O=C1OC(Cn2sccc2=O)CN1c1ccc(N2CCOCC2)c(F)c1` (centres undefined), for which the minimal inhibitory concentration (MIC) turned out to be 12.5 µg/mL (≈ 32.9 µM) in experiment [1]; 12.5 µg/mL (≈ 32.9 µM) in experiment [2]; 25 µg/mL (≈ 65.9 µM) in experiment [3]; 6 µg/mL (≈ 15.8 µM) in experiment [4]; 12.5 µg/mL (≈ 32.9 µM) in experiment [5].

With `O=c1cc(Cl)sn1-c1ccc(F)cc1`, the MIC in experiment [1] came out at 6 µg/mL (≈ 26.1 µM); in experiment [2] it was 12.5 µg/mL (≈ 54.4 µM); in experiment [3], 6 µg/mL (≈ 26.1 µM); in experiment [4], 3 µg/mL (≈ 13.1 µM); in experiment [5], 3 µg/mL (≈ 13.1 µM).

The molecule `O=C1OC(Cn2sccc2=O)CN1c1ccccc1` (centres undefined) registered an IC50 in experiment [6] of 162 µg/mL (≈ 586 µM). The MIC in experiment [1] was determined as 0.01 µg/mL (≈ 0.0362 µM); in experiment [7], 6 µg/mL (≈ 21.7 µM); in experiment [2] it was 0.01 µg/mL (≈ 0.0362 µM); in experiment [3], 0.01 µg/mL (≈ 0.0362 µM); in experiment [4], 0.75 µg/mL (≈ 2.71 µM); in experiment [8], 10 µg/mL (≈ 36.2 µM). In addition, in experiment [5], the lowest concentration to inhibit growth (MIC) was 0.75 µg/mL (≈ 2.71 µM).

For the molecule `CC(=O)c1ccc(-n2sccc2=O)cc1`, the MIC in experiment [1], in experiment [2], in experiment [3], in experiment [4] and in experiment [5] was 12.5 µg/mL (≈ 57 µM) in each case.

`O=C1OC(Cn2sccc2=O)CN1c1ccc(F)cc1` (centres undefined): it took 174 µg/mL (≈ 591 µM) to reach half-maximal inhibition in experiment [6] (IC50). Besides, the MIC in experiment [1] is 0.75 µg/mL (≈ 2.55 µM); in experiment [7], 10 µg/mL (≈ 34 µM); in experiment [2], 0.75 µg/mL (≈ 2.55 µM); in experiment [3] it was 0.75 µg/mL (≈ 2.55 µM); in experiment [4] it was 0.75 µg/mL (≈ 2.55 µM); in experiment [8], 12.5 µg/mL (≈ 42.5 µM). Also, 1.5 µg/mL (≈ 5.1 µM) was the least that counted as inhibitory in experiment [5] (MIC).

`COc1ccc(-n2sc(Cl)cc2=O)cc1`: the MIC in experiment [1] is 1.5 µg/mL (≈ 6.21 µM); in experiment [2] it was 0.01 µg/mL (≈ 0.0414 µM); in experiment [3], 1.5 µg/mL (≈ 6.21 µM); in experiment [4], 1.5 µg/mL (≈ 6.21 µM); in experiment [5], 0.25 µg/mL (≈ 1.03 µM).

Take `O=c1ccsn1-c1ccc(C(F)(F)F)cc1`: the MIC in experiment [1] was found to be 25 µg/mL (≈ 102 µM); in experiment [2], 25 µg/mL (≈ 102 µM); in experiment [3], 25 µg/mL (≈ 102 µM); in experiment [4] it was 25 µg/mL (≈ 102 µM); in experiment [5] it was 0.25 µg/mL (≈ 1.02 µM).

Take `COc1ccc(N2CC(Cn3sccc3=O)OC2=O)cc1` (centres undefined): the minimal inhibitory concentration (MIC) in experiment [1] stood at 100 µg/mL (≈ 326 µM); in experiment [2], 100 µg/mL (≈ 326 µM); in experiment [3], 100 µg/mL (≈ 326 µM); in experiment [4], 50 µg/mL (≈ 163 µM); in experiment [5], 50 µg/mL (≈ 163 µM).

In turn, `O=C1OC(Cn2sccc2=O)CN1c1ccc(Cl)cc1` (centres undefined) registered an IC50 in experiment [6] of 194 µg/mL (≈ 624 µM). Besides, the MIC amounted to 12.5 µg/mL (≈ 40.2 µM) in experiment [1]; 12.5 µg/mL (≈ 40.2 µM) in experiment [7]; 25 µg/mL (≈ 80.4 µM) in experiment [2]; 12.5 µg/mL (≈ 40.2 µM) in experiment [3]; 1.5 µg/mL (≈ 4.83 µM) in experiment [4]; 12.5 µg/mL (≈ 40.2 µM) in experiment [8]. Also, in experiment [5], the MIC was 1.5 µg/mL (≈ 4.83 µM).

`COc1ccc(-n2sccc2=O)cc1`: the MIC is 12.5 µg/mL (≈ 60.3 µM) in experiment [1]; 25 µg/mL (≈ 121 µM) in experiment [2]; 25 µg/mL (≈ 121 µM) in experiment [3]; 10 µg/mL (≈ 48.2 µM) in experiment [4]; 3 µg/mL (≈ 14.5 µM) in experiment [5].

For `CC(=O)c1ccc(-n2sc(Cl)cc2=O)cc1`, the MIC in experiment [1] came to 25 µg/mL (≈ 98.5 µM); in experiment [2], 12.5 µg/mL (≈ 49.3 µM); in experiment [3], 12.5 µg/mL (≈ 49.3 µM); in experiment [4], 12.5 µg/mL (≈ 49.3 µM); in experiment [5], 12.5 µg/mL (≈ 49.3 µM).

Regarding `Cc1ccc(-n2sc(Cl)cc2=O)cc1`, the MIC came to 5 µg/mL (≈ 22.2 µM) in experiment [1]; 0.01 µg/mL (≈ 0.0443 µM) in experiment [2]; 5 µg/mL (≈ 22.2 µM) in experiment [3]; 5 µg/mL (≈ 22.2 µM) in experiment [4]; 0.5 µg/mL (≈ 2.22 µM) in experiment [5].

As for `Cc1ccc(N2CC(Cn3sccc3=O)OC2=O)cc1` (centres undefined), the MIC in experiment [1], in experiment [2], in experiment [3], in experiment [4] and in experiment [5] was 25 µg/mL (≈ 86.1 µM) throughout.

`O=c1ccsn1-c1cccc(Cl)c1`: the MIC was 25 µg/mL (≈ 118 µM) in experiment [1]; 25 µg/mL (≈ 118 µM) in experiment [2]; 25 µg/mL (≈ 118 µM) in experiment [3]; 10 µg/mL (≈ 47.2 µM) in experiment [4]; 12.5 µg/mL (≈ 59.1 µM) in experiment [5].

In the case of `O=c1ccsn1Cc1ccccc1`, the minimum inhibitory concentration (MIC) in experiment [1] came out at 12.5 µg/mL (≈ 65.4 µM); in experiment [2], 12.5 µg/mL (≈ 65.4 µM); in experiment [3], 12.5 µg/mL (≈ 65.4 µM); in experiment [4], 12.5 µg/mL (≈ 65.4 µM); in experiment [5] it was 6 µg/mL (≈ 31.4 µM).

As for `O=c1cc(Cl)sn1Cc1ccccc1`, the MIC in experiment [1] is 12.5 µg/mL (≈ 55.4 µM); in experiment [2], 25 µg/mL (≈ 111 µM); in experiment [3] it was 0.5 µg/mL (≈ 2.22 µM); in experiment [4], 0.5 µg/mL (≈ 2.22 µM); in experiment [5], 0.5 µg/mL (≈ 2.22 µM).

On to `O=c1cc(Cl)sn1-c1cccc(Cl)c1`, for which the MIC in experiment [1] amounted to 12.5 µg/mL (≈ 50.8 µM); in experiment [2], 12.5 µg/mL (≈ 50.8 µM); in experiment [3] it was 12.5 µg/mL (≈ 50.8 µM); in experiment [4], 6 µg/mL (≈ 24.4 µM); in experiment [5], 10 µg/mL (≈ 40.6 µM).

What is called MIC is the lowest concentration that inhibits growth of the organism. A low value points to greater potency. By IC50 is commonly meant the concentration needed to halve the response being measured. High values mean weaker potency in that assay, low ones greater potency in that assay.
